In ChEMBL document CHEMBL5380801, “Development of Substituted Phenyl Dihydrouracil as the Novel Achiral Cereblon Ligands for Targeted Protein Degradation” (J Med Chem, 2023):
Calls of active or inactive are those of the source. No cut-off for these calls is given here.

Key:
[1] = target: Protein cereblon/DNA damage-binding protein 1 (Homo sapiens, UniProt Q96SW2); test: Binding affinity to recombinant human CRBN/DDB1 assessed as dissociation constant incubated for 20 mins by fluorescence polarization assay; assay type: protein assay
[2] = target: Cereblon/Ikaros (Homo sapiens) (UniProt Q96SW2+Q13422); test: Protac activity at CRBN/IKZF1 in human MV4-11 cells assessed as induction of IKZF1 degradation at 1 to 10 uM measured after 24 hrs by Western blot analysis; assay type: cell-based; conditions: dose 1-10 µM
[3] = target: Protein cereblon/Zinc finger protein Aiolos (Homo sapiens) (UniProt Q96SW2+Q9UKT9); test: Protac activity at CRBN/IKZF3 in human MV4-11 cells assessed as induction of IKZF3 degradation at 1 to 10 uM measured after 24 hrs by Western blot analysis; assay type: cell-based; conditions: dose 1-10 µM
[4] = target: Protein cereblon/Eukaryotic peptide chain release factor GTP-binding subunit ERF3A (Homo sapiens) (UniProt Q96SW2+P15170); test: Protac activity at CRBN/GSPT1 in human MV4-11 cells assessed as induction of GSPT1 degradation at 1 to 10 uM measured after 24 hrs by Western blot analysis; assay type: cell-based; conditions: dose 1-10 µM
[5] = Stability in human liver microsomes assessed as parent compound remaining measured after 0.5 hrs in presence of NADPH by LC-MS/MS analysis; assay type: ADME, Microsome; conditions: read-out: Stability
Procedure, shortened: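 Human liver microsome incubation; percent parent remaining reported after 0.5 h.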

[6] = Stability in human plasma assessed as parent compound remaining measured after 4 hrs in presence of NADPH by LC-MS/MS analysis; assay type: ADME, cell-free; conditions: read-out: Stability
Procedure, shortened: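 Human plasma incubation; percent parent remaining reported after 4.0 h.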

[7] = Stability of the compound in HCl solution at pH 1.0 assessed as parent compound remaining at 100 uM measured after 24 hrs by HPLC analysis; assay type: physicochemical; conditions: read-out: Stability
Procedure, shortened: (§1)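 Incubated in buffer at the stated pH at 37 °C; percent parent remaining after 24 h. Ring-opening hydrolysis of the glutarimide or dihydrouracil monitored.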

[8] = Stability of the compound in potassium phosphate buffer at pH 7.4 assessed as parent compound remaining at 100 uM measured after 24 hrs by HPLC analysis; assay type: physicochemical; conditions: read-out: Stability; procedure, shortened: as §1
[9] = Stability of the compound in bicine buffer at pH 8.8 assessed as parent compound remaining at 100 uM measured after 24 hrs by HPLC analysis; assay type: physicochemical; conditions: read-out: Stability; procedure, shortened: as §1
[10] = tested on: MV4-11; test: Antiproliferative activity at human MV4-11 cells assessed as reduction in cell viability at upto 100 uM measured after 72 hrs by Alamar blue dye based analysis; assay type: functional
Procedure, shortened: (§2)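 MV4;11 cells (RPMI1640, 10% FBS, 1% Pen/Strep, 37 °C, 5% CO2, used within 20 passages) seeded at 5000–10000 cells/well, then given DMSO or compound at the indicated doses for 72 h. AlamarBlue then added; fluorescence read at ex 530–560 nm, em 590 nm. Signal normalized to DMSO-treated cells; IC50 calculated.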

[11] = Stability of the compound in bicine buffer at pH 8.8 assessed as parent compound remaining at 100 uM measured after 2 hrs by HPLC analysis; assay type: physicochemical; conditions: read-out: Stability
Procedure, shortened: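 Incubated in pH 8.8 buffer; percent parent remaining reported after 2 h.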

[12] = target: Protein cereblon/Bromodomain-containing protein 4 (Homo sapiens) (UniProt O60885+Q96SW2); test: Protac activity at CRBN/BRD4 in human MV4-11 cells assessed as degradation of BRD4 at 0.01 to 1 uM incubated for 24 hrs; assay type: cell-based; conditions: dose 0.01-1 µM
[13] = tested on: MV4-11; test: Induction of apoptosis in human MV4-11 cells assessed as caspase 3 cleavage at 0.01 to 10 nM; assay type: functional, cell-based; conditions: MV4-11, dose upper 10.0 µM, in the assay text read “0.01 to 10 uM” for “0.01 to 10 nM”
Procedure, shortened: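 MV4;11 cells treated with the indicated concentrations for 24 h, or for the indicated times. […] Blocked in 5% BSA/TBST; anti-caspase 3 and anti-β-actin overnight in the cold, HRP secondary 1 h at room temperature; ECL detection of full-length and cleaved caspase 3.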

[14] = tested on: MV4-11; test: Antiproliferative activity at human MV4-11 cells assessed as reduction in cell viability measured after 72 hrs by Alamar blue dye based analysis; assay type: functional; conditions: MV4-11, 72 h; procedure, shortened: as §2
[15] = tested on: MV4-11; test: Induction of cell cycle arrest in human MV4-11 cells assessed as accumulation of cells at G1 phase at 0.01 to 10 uM incubated for 48 hrs by PI staining based flow cytometry analysis; assay type: functional; conditions: dose 0.01-10 µM
Procedure, shortened: (§3)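 Cell-cycle distribution determined by flow cytometry (Attune) in MV4;11 cells seeded in 6-well plates and treated with the indicated concentrations for 48 h.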

[16] = tested on: MV4-11; test: Induction of cell cycle arrest in human MV4-11 cells assessed as decrease in accumulation of cells at S phase at 0.01 to 10 uM incubated for 48 hrs by PI staining based flow cytometry analysis; assay type: functional; conditions: dose 0.01-10 µM; procedure, shortened: as §3
[17] = tested on: MV4-11; test: Induction of apoptosis in human MV4-11 cells assessed as viable cells at 10 uM measured after 48 hrs by Annexin V-FITC staining based flow cytometry (reference value: 98.7%); assay type: functional; conditions: read-out: Activity
[18] = tested on: MV4-11; test: Induction of apoptosis in human MV4-11 cells assessed as viable cells at 1 uM measured after 48 hrs by Annexin V-FITC staining based flow cytometry (reference value: 98.7%); assay type: functional; conditions: read-out: Activity
[19] = tested on: MV4-11; test: Induction of apoptosis in human MV4-11 cells assessed as viable cells at 0.1 uM measured after 48 hrs by Annexin V-FITC staining based flow cytometry (reference value: 98.7%); assay type: functional; conditions: read-out: Activity
[20] = tested on: MV4-11; test: Induction of apoptosis in human MV4-11 cells assessed as viable cells at 0.01 uM measured after 48 hrs by Annexin V-FITC staining based flow cytometry (reference value: 98.7%); assay type: functional; conditions: read-out: Activity
[21] = tested on: MV4-11; test: Induction of apoptosis in human MV4-11 cells assessed as early apoptotic cells at 10 uM measured after 48 hrs by Annexin V-FITC staining based flow cytometry (reference value: 0%); assay type: functional
[22] = tested on: MV4-11; test: Induction of apoptosis in human MV4-11 cells assessed as early apoptotic cells at 1 uM measured after 48 hrs by Annexin V-FITC staining based flow cytometry (reference value: 0%); assay type: functional
[23] = tested on: MV4-11; test: Induction of apoptosis in human MV4-11 cells assessed as early apoptotic cells at 0.1 uM measured after 48 hrs by Annexin V-FITC staining based flow cytometry (reference value: 0%); assay type: functional
[24] = tested on: MV4-11; test: Induction of apoptosis in human MV4-11 cells assessed as early apoptotic cells at 0.01 uM measured after 48 hrs by Annexin V-FITC staining based flow cytometry (reference value: 0%); assay type: functional
[25] = tested on: MV4-11; test: Induction of apoptosis in human MV4-11 cells assessed as late apoptotic cells at 10 uM measured after 48 hrs by Annexin V-FITC staining based flow cytometry (reference value: 0.42%); assay type: functional
[26] = tested on: MV4-11; test: Induction of apoptosis in human MV4-11 cells assessed as late apoptotic cells at 1 uM measured after 48 hrs by Annexin V-FITC staining based flow cytometry (reference value: 0.42%); assay type: functional
[27] = tested on: MV4-11; test: Induction of apoptosis in human MV4-11 cells assessed as late apoptotic cells at 0.1 uM measured after 48 hrs by Annexin V-FITC staining based flow cytometry (reference value: 0.42%); assay type: functional
[28] = tested on: MV4-11; test: Induction of apoptosis in human MV4-11 cells assessed as late apoptotic cells at 0.01 uM measured after 48 hrs by Annexin V-FITC staining based flow cytometry (reference value: 0.42%); assay type: functional
[29] = tested on: MV4-11; test: Induction of apoptosis in human MV4-11 cells assessed as necrotic cells at 10 uM measured after 48 hrs by Annexin V-FITC staining based flow cytometry (reference value: 0.86%); assay type: functional
[30] = tested on: MV4-11; test: Induction of apoptosis in human MV4-11 cells assessed as necrotic cells at 1 uM measured after 48 hrs by Annexin V-FITC staining based flow cytometry (reference value: 0.86%); assay type: functional
[31] = tested on: MV4-11; test: Induction of apoptosis in human MV4-11 cells assessed as necrotic cells at 0.1 uM measured after 48 hrs by Annexin V-FITC staining based flow cytometry (reference value: 0.86%); assay type: functional
[32] = tested on: MV4-11; test: Induction of apoptosis in human MV4-11 cells assessed as necrotic cells at 0.01 uM measured after 48 hrs by Annexin V-FITC staining based flow cytometry (reference value: 0.86%); assay type: functional

Protein cereblon/Zinc finger protein Aiolos (Homo sapiens), sequence (Q96SW2 whole entry, looked up): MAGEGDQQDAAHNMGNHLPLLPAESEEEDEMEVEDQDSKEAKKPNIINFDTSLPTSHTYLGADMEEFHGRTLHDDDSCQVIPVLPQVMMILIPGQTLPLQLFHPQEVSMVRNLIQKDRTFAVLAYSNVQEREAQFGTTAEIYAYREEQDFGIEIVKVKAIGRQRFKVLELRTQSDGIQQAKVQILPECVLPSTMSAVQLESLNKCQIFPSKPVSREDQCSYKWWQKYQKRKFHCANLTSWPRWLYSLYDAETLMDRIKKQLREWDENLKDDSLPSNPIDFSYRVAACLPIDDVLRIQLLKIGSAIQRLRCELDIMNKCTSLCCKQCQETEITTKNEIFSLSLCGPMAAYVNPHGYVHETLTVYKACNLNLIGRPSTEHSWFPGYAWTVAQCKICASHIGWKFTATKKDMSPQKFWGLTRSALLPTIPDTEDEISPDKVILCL
Protein cereblon/Zinc finger protein Aiolos (Homo sapiens), sequence (Q9UKT9 whole entry, looked up): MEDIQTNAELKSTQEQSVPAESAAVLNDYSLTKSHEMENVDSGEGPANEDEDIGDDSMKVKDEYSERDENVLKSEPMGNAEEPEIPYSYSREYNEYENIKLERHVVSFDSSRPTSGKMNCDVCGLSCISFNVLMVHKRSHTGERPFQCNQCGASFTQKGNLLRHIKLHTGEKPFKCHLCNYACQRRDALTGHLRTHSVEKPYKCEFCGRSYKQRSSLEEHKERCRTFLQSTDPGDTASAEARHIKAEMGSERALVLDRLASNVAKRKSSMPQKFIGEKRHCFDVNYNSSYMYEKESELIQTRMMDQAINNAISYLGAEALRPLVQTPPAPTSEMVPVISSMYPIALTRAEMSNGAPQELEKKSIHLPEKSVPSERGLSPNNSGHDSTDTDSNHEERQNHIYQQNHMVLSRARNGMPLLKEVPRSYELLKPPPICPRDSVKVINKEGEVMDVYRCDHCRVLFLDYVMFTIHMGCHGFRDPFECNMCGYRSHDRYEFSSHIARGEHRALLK
Protein cereblon/DNA damage-binding protein 1, sequence (Q96SW2 whole entry): as the sequence (Q96SW2 whole entry, looked up) above
Protein cereblon/DNA damage-binding protein 1, sequence (Q16531 whole entry, further chain): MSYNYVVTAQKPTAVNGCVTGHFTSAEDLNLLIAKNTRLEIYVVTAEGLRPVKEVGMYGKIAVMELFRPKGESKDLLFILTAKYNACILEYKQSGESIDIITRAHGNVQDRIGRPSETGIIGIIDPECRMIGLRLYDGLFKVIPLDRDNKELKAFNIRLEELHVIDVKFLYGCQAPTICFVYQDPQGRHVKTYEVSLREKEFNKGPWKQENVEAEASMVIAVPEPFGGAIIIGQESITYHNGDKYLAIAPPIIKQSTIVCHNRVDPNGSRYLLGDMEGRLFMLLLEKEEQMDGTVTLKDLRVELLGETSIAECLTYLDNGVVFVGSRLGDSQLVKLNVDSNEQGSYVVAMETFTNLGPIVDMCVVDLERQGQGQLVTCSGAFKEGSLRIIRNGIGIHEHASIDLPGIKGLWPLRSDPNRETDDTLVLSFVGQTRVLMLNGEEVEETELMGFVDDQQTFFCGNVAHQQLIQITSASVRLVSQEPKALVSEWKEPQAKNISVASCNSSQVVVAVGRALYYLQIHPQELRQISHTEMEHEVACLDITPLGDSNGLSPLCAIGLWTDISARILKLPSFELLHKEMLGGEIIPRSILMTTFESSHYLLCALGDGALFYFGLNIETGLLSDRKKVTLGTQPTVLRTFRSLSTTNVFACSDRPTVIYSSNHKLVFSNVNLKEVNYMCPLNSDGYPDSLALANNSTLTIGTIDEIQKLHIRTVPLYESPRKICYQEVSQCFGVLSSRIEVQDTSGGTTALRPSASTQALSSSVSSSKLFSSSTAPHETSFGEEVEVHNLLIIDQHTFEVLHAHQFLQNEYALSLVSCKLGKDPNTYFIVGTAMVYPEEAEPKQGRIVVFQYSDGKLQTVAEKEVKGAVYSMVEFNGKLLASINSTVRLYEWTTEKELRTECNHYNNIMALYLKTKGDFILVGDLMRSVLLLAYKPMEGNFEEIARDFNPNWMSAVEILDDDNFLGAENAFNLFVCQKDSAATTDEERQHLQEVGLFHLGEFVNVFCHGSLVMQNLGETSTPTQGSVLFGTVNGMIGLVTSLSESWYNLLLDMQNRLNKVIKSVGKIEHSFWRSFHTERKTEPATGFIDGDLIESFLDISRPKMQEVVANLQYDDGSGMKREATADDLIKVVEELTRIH
Protein cereblon/Eukaryotic peptide chain release factor GTP-binding subunit ERF3A (Homo sapiens), sequence (P15170 whole entry, looked up): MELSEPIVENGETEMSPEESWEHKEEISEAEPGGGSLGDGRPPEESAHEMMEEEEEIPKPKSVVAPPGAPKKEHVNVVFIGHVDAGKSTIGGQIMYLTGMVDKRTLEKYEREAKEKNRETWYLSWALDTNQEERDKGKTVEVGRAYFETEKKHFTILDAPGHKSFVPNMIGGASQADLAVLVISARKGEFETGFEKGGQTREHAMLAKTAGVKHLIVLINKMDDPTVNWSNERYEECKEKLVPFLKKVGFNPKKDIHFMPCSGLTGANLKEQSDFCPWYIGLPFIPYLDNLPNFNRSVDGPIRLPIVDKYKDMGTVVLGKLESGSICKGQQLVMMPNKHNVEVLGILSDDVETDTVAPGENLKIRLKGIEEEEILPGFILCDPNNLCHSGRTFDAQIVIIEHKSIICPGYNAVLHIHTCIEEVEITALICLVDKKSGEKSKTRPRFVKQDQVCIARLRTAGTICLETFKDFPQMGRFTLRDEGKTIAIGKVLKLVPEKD
Protein cereblon/Eukaryotic peptide chain release factor GTP-binding subunit ERF3A (Homo sapiens), sequence (Q96SW2 whole entry, looked up): as the sequence (Q96SW2 whole entry, looked up) above
Protein cereblon/Bromodomain-containing protein 4 (Homo sapiens), sequence (Q96SW2 whole entry, looked up, other chains not shown): as the sequence (Q96SW2 whole entry, looked up) above

Row | Activity [2] | Activity [3] | Activity [4] | remaining at 0.5 h [5] | remaining at 4 h [6] | remaining at 24 h, 100 µM [7] | remaining at 24 h, 100 µM [8] | remaining at 24 h, 100 µM [9] | Compound | Kd [1] | further results
1 |  |  |  |  |  |  |  |  | Cc1ccccc1N1CCC(=O)NC1=O | 1240 nM | 
2 | inactive | inactive | inactive | 100% | 88% | > 99% | > 99% | 95% | CCNC(=O)COc1cccc(N2CCC(=O)NC2=O)c1C | 2140 nM | 
3 | inactive | inactive | inactive | 90% | 102% | > 99% | > 99% | 90% | CC(=O)NCCC#Cc1cccc(N2CCC(=O)NC2=O)c1C | 630 nM | 
4 | inactive | inactive | inactive | 87% | 97% | > 99% | > 99% | 93% | Cc1c(C#CCNC(=O)OC(C)(C)C)cccc1N1CCC(=O)NC1=O |  | 
5 |  |  |  |  |  |  |  |  | CC(C)(C)OC(=O)NCC#Cc1cccc(N2CCC(=O)NC2=O)c1 | 530 nM | 
6 | inactive | inactive | inactive | 85% | 81% | > 99% | > 99% | 95% | Cc1c(OCC(=O)N2CCCCC2)cccc1N1CCC(=O)NC1=O | 1100 nM | Activity [10]: inactive
7 |  |  |  | 89% | 62% | > 99% | 39% |  | Nc1cccc2c1CN(C1CCC(=O)NC1=O)C2=O (stereo not given) [LENALIDOMIDE] |  | remaining at 2 h, 100 µM [11]: 20%
8 |  |  |  |  |  |  |  |  | Cc1sc2c(c1C)C(c1ccc(Cl)cc1)=N[C@@H](CC(=O)NC1CCN(C(=O)COc3cccc(N4CCC(=O)N(C)C4=O)c3C)CC1)c1nnc(C)n1-2 |  | Activity [12]: inactive
9 |  |  |  |  |  |  |  |  | Cc1sc2c(c1C)C(c1ccc(Cl)cc1)=N[C@@H](CC(=O)NC1CCN(C(=O)COc3cccc(N4CCC(=O)NC4=O)c3C)CC1)c1nnc(C)n1-2 |  | Activity [13]: Active; IC50 [14]: 1.1 nM; Activity [15]: Active; Activity [16]: Active; viability at 10 µM [17]: 3.88%; viability at 1 µM [18]: 7.3%; viability at 0.1 µM [19]: 17.1%; viability at 0.01 µM [20]: 77.2%; Activity [21]: 5.77%; Activity [22]: 0.49%; Activity [23]: 1.13%; Activity [24]: 0.32%; Activity [25]: 88.7%; Activity [26]: 43.6%; Activity [27]: 42.3%; Activity [28]: 13.4%; Activity [29]: 16.9%; Activity [30]: 48.7%; Activity [31]: 39.4%; Activity [32]: 9.13%
10 |  |  |  |  |  |  |  |  | Cc1c(OCC(=O)OC(C)(C)C)cccc1N1CCC(=O)NC1=O | 1200 nM | 
